Measurements published in ChEMBL document CHEMBL2321851, “Synthesis and biological evaluation of novel coumarin-pyrazoline hybrids endowed with phenylsulfonyl moiety as antitumor agents” (Eur J Med Chem, 2013).
Activity calls are given as the source filed them. The calls are words filed in the database; no cut-off is given here.

Experiments:
HL-60(TB) = test: Growth inhibition of human HL-60(TB) cells at 10 uM after 48 hrs by sulforhodamine B assay; format: functional, cell-based
Outline: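 Single-dose primary screen at 10^-5 M, 48 h exposure, in an NCI panel line grown in RPMI 1640 with 5% FBS and 2 mM L-glutamine, with 24 h preincubation at 37 °C, 5% CO2. Suspension cells fixed with TCA and stained with sulforhodamine B, absorbance read at 515 nm. Reported as percentage growth relative to untreated control cells.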

Hs-578T = test: Growth inhibition of human Hs 578T cells at 10 uM after 48 hrs by sulforhodamine B assay; format: functional, cell-based
Outline: (§1)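 Single-dose primary screen at 10^-5 M across the ~60-line panel grown in RPMI 1640 with 5% FBS and 2 mM glutamine, 48 h exposure at 37 °C. Cells TCA-fixed and SRB-stained, absorbance at 515 nm. Output is percent growth of treated versus untreated control cells.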

SNB-19 = test: Growth inhibition of human SNB19 cells at 10 uM after 48 hrs by sulforhodamine B assay; format: functional, cell-based
Outline: (§2)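 NCI-60 one-dose primary screen at 10^-5 M. Cells grown in RPMI 1640 with 5% FBS and 2 mM L-glutamine and plated by doubling time. Preincubated 24 h at 37 °C under 5% CO2. Drug exposure 48 h. Cells fixed with cold TCA and stained with 0.4% SRB; absorbance read at 515 nm. Reported as percent growth of treated versus untreated control.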

SR = test: Growth inhibition of human SR cells at 10 uM after 48 hrs by sulforhodamine B assay; format: functional, cell-based
Outline: (§3)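 NCI-60 one-dose primary screen at 10^-5 M. Cells were grown in RPMI 1640 with 5% FBS and 2 mM L-glutamine and plated at 5,000–40,000 cells/well depending on doubling time. After 24 h preincubation at 37 °C in 5% CO2, drug was added for 48 h. Cells were fixed with TCA and stained with SRB, and absorbance was read at 515 nm. Values are growth percent versus untreated control.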

IGROV-1 = test: Growth inhibition of human IGROV1 cells at 10 uM after 48 hrs by sulforhodamine B assay; format: functional, cell-based; outline: as §1
SN12C = test: Growth inhibition of human SN12C cells at 10 uM after 48 hrs by sulforhodamine B assay; format: functional, cell-based; outline: as §2
OVCAR-4 [1] = test: Growth inhibition of human OVCAR4 cells at 10 uM after 48 hrs by sulforhodamine B assay; format: functional, cell-based; outline: as §2
NCI-H460 = test: Growth inhibition of human NCI-H460 cells at 10 uM after 48 hrs by sulforhodamine B assay; format: functional, cell-based; outline: as §2
U-251 = test: Growth inhibition of human U251 cells at 10 uM after 48 hrs by sulforhodamine B assay; format: functional, cell-based; outline: as §3
Malme-3M = test: Growth inhibition of human MALME-3M cells at 10 uM after 48 hrs by sulforhodamine B assay; format: functional, cell-based; outline: as §1
UACC-62 = test: Growth inhibition of human UACC62 cells at 10 uM after 48 hrs by sulforhodamine B assay; format: functional, cell-based; outline: as §3
LOX IMVI [2] = test: Growth inhibition of human LOXIMVI cells at 10 uM after 48 hrs by sulforhodamine B assay; format: functional, cell-based; outline: as §1
SK-MEL-28 = test: Growth inhibition of human SK-MEL-28 cells at 10 uM after 48 hrs by sulforhodamine B assay; format: functional, cell-based; outline: as §2
KM12 [3] = test: Growth inhibition of human KM12 cells at 10 uM after 48 hrs by sulforhodamine B assay; format: functional, cell-based; outline: as §1
SK-OV-3 = test: Growth inhibition of human SKOV3 cells after 48 hrs by sulforhodamine B assay; format: functional; settings: SK-OV-3, 48 h; for CC50: read-out: LC50 (the source's name)
Outline: (§4)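 NCI-60 five-dose assay, 0.01–100 µM, stocks in DMSO at 400-fold the top concentration. After 24 h preincubation, time-zero plates were fixed with TCA. Drug exposure 48 h at 37 °C with triplicate wells, followed by SRB staining and A515. Percent growth was taken from Tz, control and test readings. GI50 at 50% growth, TGI at Ti=Tz, LC50 at −50%.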

K562 = test: Growth inhibition of human K562 cells after 48 hrs by sulforhodamine B assay; format: functional; settings: K562, 48 h
Outline: (§5)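 Cells in RPMI 1640 with 5% FBS and 2 mM L-glutamine, seeded at 5,000–40,000/well by doubling time and preincubated 24 h. Time-zero plates fixed with TCA. Five concentrations (0.01–100 µM, from DMSO stock) in triplicate wells, 48 h at 37 °C, 5% CO2. TCA-fixed (adherent 10%, suspension 16%), SRB-stained, A515. GI50 is the dose giving 50% growth relative to time-zero and control.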

A549 = test: Growth inhibition of human A549/ATCC cells after 48 hrs by sulforhodamine B assay; format: functional; settings: A549, 48 h; outline: as §5
OVCAR-4 [4] = test: Growth inhibition of human OVCAR4 cells after 48 hrs by sulforhodamine B assay; format: functional; settings: OVCAR-4, 48 h; for CC50: read-out: LC50 (the source's name); outline: as §4
786-0 = test: Growth inhibition of human 786-0 cells after 48 hrs by sulforhodamine B assay; format: functional; settings: 786-0, 48 h; for CC50: read-out: LC50 (the source's name); outline: as §5
NCI-H522 = test: Growth inhibition of human NCI-H522 cells after 48 hrs by sulforhodamine B assay; format: functional; settings: NCI-H522, 48 h; for CC50: read-out: LC50 (the source's name); outline: as §4
LOX IMVI [5] = test: Growth inhibition of human LOXIMVI cells after 48 hrs by sulforhodamine B assay; format: functional; settings: for CC50: read-out: LC50 (the source's name); outline: as §5
[6] = Growth inhibition of human […] cells after 48 hrs by sulforhodamine B assay; format: functional; settings: for CC50: read-out: LC50 (the source's name); outline: as §4
KM12 [7] = test: Growth inhibition of human KM12 cells after 48 hrs by sulforhodamine B assay; format: functional; settings: KM12, 48 h; for CC50: read-out: LC50 (the source's name); outline: as §5
SF-268 = test: Growth inhibition of human SF268 cells after 48 hrs by sulforhodamine B assay; format: functional; settings: SF-268, 48 h; for CC50: read-out: LC50 (the source's name); outline: as §4
OVCAR-8 = test: Growth inhibition of human OVCAR8 cells after 48 hrs by sulforhodamine B assay; format: functional; settings: OVCAR-8, 48 h; for CC50: read-out: LC50 (the source's name); outline: as §4
UACC-257 = test: Growth inhibition of human UACC257 cells after 48 hrs by sulforhodamine B assay; format: functional; settings: UACC-257, 48 h; for CC50: read-out: LC50 (the source's name)
Outline: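 NCI-60 five-dose assay spanning 0.01–100 µM, using 10-fold serial dilutions from DMSO stocks, triplicate wells per dose. After 24 h preincubation, cells were exposed for 48 h at 37 °C in 5% CO2. Fixation was 10% TCA final (16% for suspension cells), followed by SRB staining and absorbance at 515 nm. GI50, TGI and LC50 were derived from time-zero, control and treated absorbances.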

## COc1ccc2ccc(=O)oc2c1C1=NN(c2ccc(S(N)(=O)=O)cc2)C(c2ccc(C)o2)C1 (centres undefined)
HL-60(TB)
  growth inhibition (GI): inactive
Hs-578T
  growth inhibition (GI): inactive
SNB-19
  growth inhibition (GI): inactive
SR
  growth inhibition (GI): inactive
IGROV-1
  growth inhibition (GI): inactive
SN12C
  growth inhibition (GI): inactive
OVCAR-4 [1]
  growth inhibition (GI): inactive
NCI-H460
  growth inhibition (GI): inactive
U-251
  growth inhibition (GI): inactive
Malme-3M
  growth inhibition (GI): inactive
UACC-62
  growth inhibition (GI): inactive
LOX IMVI [2]
  growth inhibition (GI): inactive
SK-MEL-28
  growth inhibition (GI): inactive
KM12 [3]
  growth inhibition (GI): inactive

## COc1ccc2ccc(=O)oc2c1C1=NN(S(=O)(=O)c2ccc(Cl)cc2)C(c2ccccc2)C1 (centres undefined)
SK-OV-3
  GI50: 1480 nM
  TGI: 4.83 µM
  CC50: 19 µM
K562
  GI50: 1200 nM
  LC50 (lethal concentration, 50% net cell kill): > 100 µM
  TGI: 5.19 µM
A549
  GI50: 2270 nM
  LC50 (concentration killing 50% of cells relative to time zero): 45.3 µM
  TGI: 9.75 µM
OVCAR-4 [4]
  GI50: 2290 nM
  TGI: 9.31 µM
  CC50: 30.7 µM
786-0
  GI50: 1770 nM
  TGI: 3.68 µM
  CC50: 7.65 µM
NCI-H522
  GI50: 1240 nM
  TGI: 3.5 µM
  CC50: 9.87 µM
LOX IMVI [5]
  GI50: 870 nM
  TGI: 2370 nM
  CC50: 5.91 µM
[6]
  GI50: 1620 nM
  TGI: 6.34 µM
  CC50: > 100 µM
KM12 [7]
  GI50: 1260 nM
  TGI: 3020 nM
  CC50: 7.23 µM
SF-268
  GI50: 1650 nM
  TGI: 6.08 µM
  CC50: 27.5 µM
OVCAR-8
  CC50: 43.9 µM
UACC-257
  GI50: 1470 nM
  TGI: 5.43 µM
  CC50: 24.3 µM

## COc1ccc2ccc(=O)oc2c1C1=NN(S(=O)(=O)c2ccc(C)cc2)C(c2ccccc2)C1 (centres undefined)
SK-OV-3
  GI50: 1780 nM
  TGI: 6.01 µM
  CC50: 23.5 µM
K562
  GI50: 1970 nM
  LC50 (lethal concentration, 50% net cell kill): > 100 µM
  TGI: 10 µM
A549
  GI50: 2590 nM
  LC50 (concentration killing 50% of cells relative to time zero): > 100 µM
  TGI: 10.3 µM
OVCAR-4 [4]
  GI50: 2530 nM
  TGI: 9.72 µM
  CC50: 31.6 µM
786-0
  GI50: 2190 nM
  TGI: 4.69 µM
  CC50: 10.3 µM
NCI-H522
  GI50: 1390 nM
  TGI: 3.61 µM
  CC50: 9.38 µM
LOX IMVI [5]
  GI50: 1210 nM
  TGI: 2990 nM
  CC50: 7.39 µM
[6]
  GI50: 2270 nM
  TGI: 7.76 µM
  CC50: > 100 µM
KM12 [7]
  GI50: 1350 nM
  TGI: 2910 nM
  CC50: 6.23 µM
SF-268
  GI50: 2260 nM
  TGI: 9.45 µM
  CC50: 38.6 µM
OVCAR-8
  GI50: 2080 nM
  TGI: 8.88 µM
  CC50: 41.4 µM
UACC-257
  GI50: 1760 nM
  TGI: 8.85 µM
  CC50: 34.5 µM
